Where two headings read alike, the source gives them in different places.
Tests used:
[1] = format: in vivo, Sprague-Dawley rats
In short: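 Healthy SD rats (n = 6) received a single oral dose of extract at 54 mg/kg. Tail-vein blood (0.3 mL) was taken at 0, 0.25, 0.5, 1, 2, 4, 8, 12 and 24 h; plasma was stored at −80°C. Marker compounds were measured by validated HPLC-DAD (C18, 35°C, 0.1% formic acid water/methanol gradient).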

[2] = tested on: Nrf2/HO-1 and Casp-3 pathways; assay: In vivo mechanistic validation using pathway inhibitors; parameters: species or system Sprague-Dawley (SD) rats; settings: for Effect on P.indicus-induced reduction in serum cTn-T: ML385 30 mg/kg or Z-DEVD-FMK 1 mg/kg i.p. before P. indicus 54 mg/kg + ISO; for Intrinsic cardiotoxicity of inhibitor: control experiments
In short: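 Rats (n = 8/group) received the test extract at 54 mg/kg p.o. on days 1-14 and ISO 85 mg/kg s.c. on days 7-14. An Nrf2 inhibitor (30 mg/kg) or a caspase-3 inhibitor (1 mg/kg) was given i.p. 30 min before each gavage; an ISO + vehicle group was included. Inhibition was checked by myocardial HO-1/cleaved caspase-3 western blot. Myocardial SOD and MDA (homogenate, ELISA) and serum cTn-T were measured.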

[3] = tested on: ISO-induced myocardial ischemia; assay: ECG monitoring; format: in vivo, Sprague-Dawley (SD) rats; settings: propranolol 30 mg/kg oral 14 days
In short: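 Male SD rats (n = 10/group) were dosed orally for 14 days, with ISO 85 mg/kg s.c. on days 7-14. Twenty-four hours after the last ISO, rats were anesthetized with 2% pentobarbital sodium (30 mg/kg i.p.) and fixed supine. Lead II ECG was recorded for 60 min for ST-segment and T-wave changes, QRS duration and VPB incidence.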

HO-1 = assay: Western blot of myocardial HO-1; format: in vivo, Sprague-Dawley (SD) rats; settings: propranolol 30 mg/kg oral 14 days; ISO rats; Control = 1.00
Cleaved caspase-3 = assay: Western blot of myocardial cleaved caspase-3; format: in vivo, Sprague-Dawley (SD) rats; settings: propranolol 30 mg/kg oral 14 days; ISO rats; Control = 1.00
[4] = tested on: ISO-induced myocardial ischemia; assay: Cardiac index; format: in vivo, Sprague-Dawley (SD) rats; settings: propranolol 30 mg/kg oral 14 days; vs ISO
In short: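 Male SD rats (200 ± 20 g, n = 10/group) received oral gavage daily for 14 days, with ISO 85 mg/kg s.c. on days 7-14, 30 min post-gavage. After ECG, hearts were excised, rinsed in pre-cooled saline, blotted dry and weighed. Cardiac index = heart weight/body weight, in mg/g.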

Bcl-2 = assay: Western blot of myocardial Bcl-2; format: in vivo, Sprague-Dawley (SD) rats; settings: propranolol 30 mg/kg oral 14 days; ISO rats; Control = 1.00
Nrf2 = assay: Western blot of myocardial Nrf2; format: in vivo, Sprague-Dawley (SD) rats; settings: propranolol 30 mg/kg oral 14 days; ISO rats; Control = 1.00
Bax = assay: Western blot of myocardial Bax; format: in vivo, Sprague-Dawley (SD) rats; settings: propranolol 30 mg/kg oral 14 days; ISO rats; Control = 1.00
[5] = tested on: ISO-induced myocardial ischemia; assay: H&E histopathological score of myocardial tissue; format: in vivo, Sprague-Dawley (SD) rats; settings: propranolol 30 mg/kg oral 14 days; ISO rats
In short: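 ISO model: SD rats, 14-day oral pretreatment, ISO 85 mg/kg s.c. on days 7-14. Hearts were fixed in 4% paraformaldehyde for 24 h, paraffin-embedded and cut at 4 μm. Sections were H&E-stained and examined by light microscopy for myocardial damage. Final scores were consensus evaluations.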

[6] = tested on: ISO-induced myocardial ischemia; assay: Masson's trichrome staining, myocardial fibrotic area; format: in vivo, Sprague-Dawley (SD) rats; settings: propranolol 30 mg/kg oral 14 days; ISO rats
In short: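 ISO model: SD rats, 14-day oral pretreatment, ISO 85 mg/kg s.c. on days 7-14. Paraffin heart sections (4 μm) were deparaffinized and stained with Weigert's iron hematoxylin, then Biebrich scarlet-acid fuchsin, phosphomolybdic-phosphotungstic acid and aniline blue; collagen stains blue. Images were taken at 200x. Fibrosis was expressed as collagen-positive area as a percentage of total myocardial area.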

[7] = Sprague-Dawley, rat, plasma, po, 54 mg/kg
[8] = rat plasma, single oral P. indicus extract 54 mg/kg, n = 6

CCCCC/C=C\C/C=C\CCCCCCCC(=O)O [Linoleic acid]
AUC(0-t) [1, 7]: 7210 ± 950 ng·h/mL
Cmax [1, 7]: 2450 ± 300 ng/mL
Tmax [1, 7]: 0.25 ± 0.08 h
half-life [1, 7]: 1.8 ± 0.2 h

O=c1c(O[C@@H]2O[C@H](CO)[C@@H](O)[C@H](O)[C@H]2O)c(-c2ccc(O)c(O)c2)oc2cc(O)cc(O)c12 [Quercetin-3-O-glucoside]
AUC(0-t) [1, 7]: 5950 ± 720 ng·h/mL
Cmax [1, 7]: 1280 ± 150 ng/mL
half-life [1, 7]: 3.2 ± 0.4 h
Tmax [1, 8]: 0.50 ± 0.12 h

COC(=O)CC[C@H](NC(=O)[C@H](CC(=O)OC)NC(=O)OCc1ccccc1)C(=O)N[C@H](C(=O)N[C@@H](CC(=O)OC)C(=O)CF)C(C)C [Z-DEVD-FMK]
Effect on P.indicus-induced reduction in serum cTn-T [2]: attenuated the P.indicus-induced reduction in serum cTn-T
Effect on P.indicus suppression of cleaved caspase-3 (western blot) ([2]; Z-DEVD-FMK 1 mg/kg i.p. 30 min before each P. indicus gavage (54 mg/kg) + ISO): reversed the suppression of cleaved caspase-3
Effect on P.indicus's anti-apoptotic action ([2]; Z-DEVD-FMK 1 mg/kg i.p. before P. indicus 54 mg/kg + ISO): selectively blocked its anti-apoptotic action
Intrinsic cardiotoxicity of inhibitor [2]: ruled out intrinsic cardiotoxicity

CC(C)NCC(O)COc1cccc2ccccc12 (stereo not drawn) [propranolol]
ST-segment elevation ([3]; ISO 85 mg/kg s.c. days 7-14): 0.024 ± 0.033 mV
QRS duration ([3]; ISO rats): 0.041 ± 0.002 s
Ventricular premature beats (VPBs) ([3]; ISO rats): 1.2 ± 0.3 beats/60 min
Relative expression of protein HO-1 (HO-1): 3.80 ± 0.64
Relative expression of protein Cleaved caspase-3 (Cleaved caspase-3): 2.48 ± 0.63
ISO-induced increase of cardiac index (heart weight/body weight ratio) [4]: significantly attenuated
Relative expression of protein Bcl-2 (Bcl-2): 0.63 ± 0.08
Relative expression of protein Nrf2 (Nrf2): 2.55 ± 0.21
Relative expression of protein Bax (Bax): 1.74 ± 0.36
Pathological score (H&E) vs ISO group [5]: significantly lower
Fibrotic area (Masson's trichrome) [6]: 11.2 ± 2.1%

Cc1ccccc1C(=O)N1CCc2cc(-c3nc(NC(=O)Cc4ccc5c(c4)OCO5)sc3C)ccc21 [ML385]
Effect on P.indicus's antioxidant effect (SOD activity, MDA content) ([2]; ML385 30 mg/kg i.p. before P. indicus 54 mg/kg + ISO): nullified P.indicus’s antioxidant effect
Effect on P.indicus-induced reduction in serum cTn-T [2]: attenuated the P.indicus-induced reduction in serum cTn-T
Intrinsic cardiotoxicity of inhibitor [2]: ruled out intrinsic cardiotoxicity

COc1cc(/C=C/C(=O)O)ccc1O [Ferulic acid]
AUC0-24h [1, 8]: 3420 ± 510 ng·h/mL
Cmax [1, 8]: 850 ± 110 ng/mL
Tmax [1, 8]: 0.52 ± 0.15 h
t1/2 [1, 8]: 2.8 ± 0.3 h

— PMC12690059 (Dose-Response, 2025)
